{"source": "ChEMBL document CHEMBL1156338", "about": "(J Med Chem, 2010)", "key": {"[1]": {"assay": "AUC (0 to infinity) in Sprague-Dawley rat at 2 mg/kg, po", "assay_type": "ADME, organism-based", "set-up": "time infinity, dose 2 mg/kg, route oral", "settings": "plasma; call rule not given here"}, "Cytochrome P450 2D6": {"target": "Cytochrome P450 2D6 (Homo sapiens, UniProt P10635)", "sequence (P10635 whole entry)": "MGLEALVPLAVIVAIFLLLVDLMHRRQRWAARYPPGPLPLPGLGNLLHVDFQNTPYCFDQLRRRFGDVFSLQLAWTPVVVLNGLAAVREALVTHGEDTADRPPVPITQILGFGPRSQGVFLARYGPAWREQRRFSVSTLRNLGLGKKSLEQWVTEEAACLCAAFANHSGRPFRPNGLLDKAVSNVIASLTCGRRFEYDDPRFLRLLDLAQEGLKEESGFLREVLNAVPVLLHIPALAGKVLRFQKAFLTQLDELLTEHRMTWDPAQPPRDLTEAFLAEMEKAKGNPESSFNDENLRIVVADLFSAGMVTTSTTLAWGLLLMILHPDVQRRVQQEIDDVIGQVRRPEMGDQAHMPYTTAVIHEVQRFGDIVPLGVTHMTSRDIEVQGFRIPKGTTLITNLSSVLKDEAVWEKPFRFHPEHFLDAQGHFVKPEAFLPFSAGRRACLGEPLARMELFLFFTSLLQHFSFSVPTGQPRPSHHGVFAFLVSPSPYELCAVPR", "assay": "Inhibition of CYP2D6 in human liver microsomes", "assay_type": "ADME, Microsome"}, "in vitro [2]": {"assay": "in vitro", "settings": "human, Caco-2"}, "Cytochrome P450 3A4": {"target": "Cytochrome P450 3A4 (Homo sapiens, UniProt P08684)", "sequence (P08684 whole entry)": "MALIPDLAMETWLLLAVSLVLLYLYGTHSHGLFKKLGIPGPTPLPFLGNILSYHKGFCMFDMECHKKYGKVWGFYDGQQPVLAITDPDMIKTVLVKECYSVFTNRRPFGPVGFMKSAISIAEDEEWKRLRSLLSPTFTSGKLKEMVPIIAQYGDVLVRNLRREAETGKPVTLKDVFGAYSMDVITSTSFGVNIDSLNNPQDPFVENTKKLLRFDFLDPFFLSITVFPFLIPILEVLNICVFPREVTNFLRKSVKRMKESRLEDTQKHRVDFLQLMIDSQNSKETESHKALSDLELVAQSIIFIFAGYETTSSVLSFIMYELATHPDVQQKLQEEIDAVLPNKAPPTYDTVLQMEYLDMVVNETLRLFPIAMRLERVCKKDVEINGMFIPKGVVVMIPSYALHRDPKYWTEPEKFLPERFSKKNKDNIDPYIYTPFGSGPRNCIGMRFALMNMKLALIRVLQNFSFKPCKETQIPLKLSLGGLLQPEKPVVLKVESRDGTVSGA", "assay": "Inhibition of CYP3A4 in human liver microsomes", "assay_type": "ADME, Microsome"}, "[3]": {"target": "T1, Mitogen-activated protein kinase 11 (Homo sapiens, UniProt Q15759)", "T1 sequence (Q15759 whole entry)": "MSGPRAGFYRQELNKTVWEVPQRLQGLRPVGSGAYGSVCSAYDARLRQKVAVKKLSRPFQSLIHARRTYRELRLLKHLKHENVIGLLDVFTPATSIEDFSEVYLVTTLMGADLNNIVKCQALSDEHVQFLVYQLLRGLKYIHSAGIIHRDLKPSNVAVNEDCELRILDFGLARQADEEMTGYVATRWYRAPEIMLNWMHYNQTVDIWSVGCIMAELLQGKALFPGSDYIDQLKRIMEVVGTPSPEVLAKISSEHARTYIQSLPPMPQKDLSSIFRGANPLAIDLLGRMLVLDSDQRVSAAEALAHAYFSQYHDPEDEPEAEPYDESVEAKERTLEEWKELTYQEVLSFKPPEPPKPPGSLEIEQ", "assay": "Inhibition of p38beta"}, "Cytochrome P450 1A2": {"target": "T2, Cytochrome P450 1A2 (Homo sapiens, UniProt P05177)", "T2 sequence (P05177 whole entry)": "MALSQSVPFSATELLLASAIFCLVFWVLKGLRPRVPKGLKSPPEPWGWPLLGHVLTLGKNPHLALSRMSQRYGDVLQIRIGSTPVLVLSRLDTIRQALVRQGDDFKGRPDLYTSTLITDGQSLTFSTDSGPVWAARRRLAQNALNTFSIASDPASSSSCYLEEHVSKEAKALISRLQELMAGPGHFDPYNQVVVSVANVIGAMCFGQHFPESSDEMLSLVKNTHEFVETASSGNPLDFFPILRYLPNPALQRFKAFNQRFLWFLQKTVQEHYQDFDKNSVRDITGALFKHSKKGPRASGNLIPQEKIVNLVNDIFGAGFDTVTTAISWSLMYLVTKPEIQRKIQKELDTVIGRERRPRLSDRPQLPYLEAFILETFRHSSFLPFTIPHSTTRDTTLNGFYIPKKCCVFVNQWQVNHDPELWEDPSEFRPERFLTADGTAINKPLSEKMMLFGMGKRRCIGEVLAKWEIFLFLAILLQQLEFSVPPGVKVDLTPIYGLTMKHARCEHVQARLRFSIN", "assay": "Induction of CYP1A2 in human hepatocytes at 25 uM", "assay_type": "ADME, cell-based, Hepatocyte"}, "Rattus norvegicus": {"tested_on": "Rattus norvegicus", "assay": "Antiarthritic activity against porcine type 2 collagen-induced arthritis in po dosed Lewis rat model assessed as reduction of paw swelling administered qd for 7 days relative to control", "assay_type": "functional", "method_in_brief": "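Arthritis induced by intradermal porcine type II collagen emulsified 1:1 in incomplete Freund's adjuvant; rats grouped at disease onset (day 0, 10-12 days after immunization). Oral dosing once daily for 7 days in vehicle 15% HPBCD, 1% HPMC, 1% Pluronic F68, pH 2.2.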"}, "[4]": {"assay": "Cmax in porcine type 2 collagen-induced arthritis Lewis rat model at 0.01 to 1 mg/kg, po", "assay_type": "ADME, organism-based", "set-up": "dose 0.01-1 mg/kg, route oral", "settings": "in vivo"}, "[5]": {"assay": "Volume of distribution at steady state in Sprague-Dawley rat at 2 mg/kg, iv", "assay_type": "ADME, organism-based", "set-up": "dose 2 mg/kg, route intravenous", "settings": "in vivo, read-out: Vdss"}, "[6]": {"target": "T3, Mitogen-activated protein kinase 12 (Homo sapiens, UniProt P53778)", "T3 sequence (P53778 whole entry)": "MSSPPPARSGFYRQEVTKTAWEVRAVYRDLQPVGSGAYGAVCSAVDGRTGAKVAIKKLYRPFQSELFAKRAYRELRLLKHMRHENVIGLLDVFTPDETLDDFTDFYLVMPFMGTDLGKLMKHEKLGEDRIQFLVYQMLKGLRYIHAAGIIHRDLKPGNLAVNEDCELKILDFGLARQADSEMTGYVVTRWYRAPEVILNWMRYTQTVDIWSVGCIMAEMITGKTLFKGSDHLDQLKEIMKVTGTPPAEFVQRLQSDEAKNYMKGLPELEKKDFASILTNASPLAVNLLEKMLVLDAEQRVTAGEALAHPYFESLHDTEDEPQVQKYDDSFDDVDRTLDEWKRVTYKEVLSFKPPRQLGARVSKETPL", "assay": "Inhibition of p38-gamma"}, "[7]": {"target": "T4, Mitogen-activated protein kinase 13 (Homo sapiens, UniProt O15264)", "T4 sequence (O15264 whole entry)": "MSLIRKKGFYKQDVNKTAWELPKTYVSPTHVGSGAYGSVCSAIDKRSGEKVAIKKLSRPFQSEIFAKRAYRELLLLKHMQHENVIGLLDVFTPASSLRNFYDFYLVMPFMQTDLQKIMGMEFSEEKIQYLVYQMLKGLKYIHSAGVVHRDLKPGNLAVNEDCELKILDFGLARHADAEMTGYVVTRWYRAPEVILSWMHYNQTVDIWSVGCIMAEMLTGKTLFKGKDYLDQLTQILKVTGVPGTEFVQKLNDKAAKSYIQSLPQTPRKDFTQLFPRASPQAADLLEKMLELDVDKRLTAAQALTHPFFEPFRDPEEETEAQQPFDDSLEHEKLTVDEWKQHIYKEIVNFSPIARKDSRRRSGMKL", "assay": "Inhibition of p38delta"}, "[8]": {"assay": "Half life in Sprague-Dawley rat at 2 mg/kg, iv", "assay_type": "ADME, organism-based", "set-up": "dose 2 mg/kg, route intravenous", "settings": "in vivo"}, "in vitro [9]": {"assay": "in vitro", "settings": "human, Caco-2", "remark": "listed apart in the source"}, "[10]": {"assay": "Clearance in Sprague-Dawley rat at 2 mg/kg, iv", "assay_type": "ADME, organism-based", "set-up": "dose 2 mg/kg, route intravenous", "settings": "in vivo"}, "THP-1": {"tested_on": "THP-1", "assay": "Inhibition of LPS-induced TNFalpha production in human THP1 cells after 3 hrs", "assay_type": "functional, cell-based", "settings": "Homo sapiens, THP-1, 3 h; read-out: IC50", "method_in_brief": "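THP-1 cells at 1.5 x 10^6/mL in RPMI 1640, 10% heat-inactivated FBS, NEAA, 30 μM βME. 3-fold serial compound dilutions in DMSO, then LPS stimulation for 3 h at 37 C, 5% CO2. Secreted TNF-alpha read by electrochemiluminescent immunoassay; percent of DMSO control; IC50 is the mean of at least three independent curves.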"}, "[11]": {"assay": "Trough plasma concentration in porcine type 2 collagen-induced arthritis Lewis rat model at 0.01 to 1 mg/kg, po after 24 hrs", "assay_type": "ADME, organism-based", "set-up": "dose 0.01-1 mg/kg, route oral"}, "[12]": {"target": "T1, Mitogen-activated protein kinase 11", "assay": "Inhibition of p38beta at 1 uM relative to control"}, "[13]": {"target": "T5, Nuclear receptor subfamily 1 group I member 2 (Homo sapiens, UniProt O75469)", "T5 sequence (O75469 whole entry)": "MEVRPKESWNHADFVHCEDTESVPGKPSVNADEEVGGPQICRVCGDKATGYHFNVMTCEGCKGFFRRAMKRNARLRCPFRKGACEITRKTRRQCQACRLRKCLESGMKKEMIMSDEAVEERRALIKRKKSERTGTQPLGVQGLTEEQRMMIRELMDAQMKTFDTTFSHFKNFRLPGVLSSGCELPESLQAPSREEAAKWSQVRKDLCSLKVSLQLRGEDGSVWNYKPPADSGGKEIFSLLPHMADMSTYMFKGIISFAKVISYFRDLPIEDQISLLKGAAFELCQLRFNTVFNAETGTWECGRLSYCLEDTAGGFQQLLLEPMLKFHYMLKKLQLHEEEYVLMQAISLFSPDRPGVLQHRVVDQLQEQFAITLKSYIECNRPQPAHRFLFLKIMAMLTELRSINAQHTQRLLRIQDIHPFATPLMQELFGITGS", "assay": "Transactivation of human PXR expressed in HepG2 cells at 2 uM after 24 hrs by luciferase reporter gene assay relative to rifampin", "assay_type": "cell-based", "settings": "hepg2, 24 h", "method_in_brief": "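HepG2 cells transfected with a CYP3A4-promoter luciferase reporter and human PXR cDNA. Compound added from DMSO stocks to final 2 and 10 μM in buffer and incubated 24 h. Luciferase activity read by chemiluminescence and reported as percent of the rifampin (10 μM) positive control.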"}, "[14]": {"target": "Mitogen-activated protein kinase 14 (Homo sapiens, UniProt Q16539)", "sequence (Q16539 whole entry)": "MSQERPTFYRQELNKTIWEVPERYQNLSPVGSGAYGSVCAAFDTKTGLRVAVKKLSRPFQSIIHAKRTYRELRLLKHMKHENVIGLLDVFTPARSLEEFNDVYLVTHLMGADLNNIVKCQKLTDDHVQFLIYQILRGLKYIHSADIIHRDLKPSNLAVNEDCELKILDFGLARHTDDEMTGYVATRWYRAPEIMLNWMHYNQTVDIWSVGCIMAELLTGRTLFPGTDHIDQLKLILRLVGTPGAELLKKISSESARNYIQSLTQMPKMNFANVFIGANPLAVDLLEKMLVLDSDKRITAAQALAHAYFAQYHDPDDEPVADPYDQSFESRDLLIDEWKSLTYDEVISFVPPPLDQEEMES", "assay": "Inhibition of p38alpha at 1 uM relative to control"}}, "data": [{"smiles": "Cc1ccc(C(=O)NC2CC2)cc1-c1cc2cnn(-c3c(F)cccc3F)c2n(C)c1=O", "values": [{"measurement": "AUC(0-inf)", "setting": "[1]", "result": 3.99, "unit": "µg·h/mL"}, {"measurement": "IC50", "setting": "Cytochrome P450 2D6", "result": "> 25", "unit": "µM"}, {"measurement": "Papp B→A", "setting": "in vitro [2]", "result": 270, "unit": "nm/s"}, {"measurement": "IC50", "setting": "Cytochrome P450 3A4", "result": "> 25", "unit": "µM"}, {"measurement": "Ki", "setting": "[3]", "result": 0.0025, "unit": "µM"}, {"measurement": "Activity", "setting": "Cytochrome P450 1A2", "result": "Not Active"}, {"measurement": "Activity", "setting": "Rattus norvegicus", "result": "Dose-dependent effect"}, {"measurement": "ED50", "setting": "Rattus norvegicus; 168 h", "result": "≤ 0.01", "unit": "mg/kg"}, {"measurement": "Cmax", "setting": "[4]", "result": 11, "unit": "nM"}, {"measurement": "Vd", "setting": "[5]", "result": 0.837, "unit": "L/kg"}, {"measurement": "Ki", "setting": "[6]", "result": 3.5, "unit": "µM"}, {"measurement": "Ki", "setting": "[7]", "result": 2.1, "unit": "µM"}, {"measurement": "half-life", "setting": "[8]", "result": 2.7, "unit": "h"}, {"measurement": "Papp A→B", "setting": "in vitro [9]", "result": 270, "unit": "nm/s"}, {"measurement": "clearance", "setting": "[10]", "result": 0.22, "unit": "L/h/kg"}, {"measurement": "IC50", "setting": "THP-1", "result": 0.0006, "unit": "µM"}, {"measurement": "concentration at 24 h", "setting": "[11]", "result": 4.4, "unit": "nM"}, {"measurement": "inhibition", "setting": "[12]", "result": "< 50", "unit": "%"}, {"measurement": "Activity", "setting": "[13]", "result": 5, "unit": "%"}, {"measurement": "inhibition", "setting": "[14]", "result": "< 50", "unit": "%"}]}]}
